Experiment [1] deals with Insulin receptor (Homo sapiens) (UniProt P06213). Kind of experiment: Inhibition of INS-R at 5 to 10 uM.
For experiment [2], the target named is Serine/threonine-protein kinase pim-2 (Homo sapiens) (UniProt Q9P1W9). As to the kind of experiment: Inhibition of PIM2 at 5 to 10 uM.
Experiment [3] concerns the target Serine/threonine-protein kinase mTOR (Homo sapiens, UniProt P42345). As to the kind of experiment: Inhibition of mTOR. In outline:
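mTOR (FRAP1) kinase assay using GFP-4E-BP1 substrate and a Tb-labelled anti-phospho-4E-BP1 (Thr46) antibody in a TR-FRET format, under the manufacturer's conditions; averages of two independent experiments run in duplicate.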

Experiment [4] has as its target Phosphatidylinositol 4,5-bisphosphate 3-kinase catalytic subunit gamma isoform (Homo sapiens, UniProt P48736). Kind of experiment: Inhibition of human PI3K p110gamma. As to conditions: read-out: Ki(app).
The target in experiment [5] is T1, Inhibitor of nuclear factor kappa-B kinase subunit beta (Homo sapiens) (UniProt O14920).
T1 sequence (whole entry): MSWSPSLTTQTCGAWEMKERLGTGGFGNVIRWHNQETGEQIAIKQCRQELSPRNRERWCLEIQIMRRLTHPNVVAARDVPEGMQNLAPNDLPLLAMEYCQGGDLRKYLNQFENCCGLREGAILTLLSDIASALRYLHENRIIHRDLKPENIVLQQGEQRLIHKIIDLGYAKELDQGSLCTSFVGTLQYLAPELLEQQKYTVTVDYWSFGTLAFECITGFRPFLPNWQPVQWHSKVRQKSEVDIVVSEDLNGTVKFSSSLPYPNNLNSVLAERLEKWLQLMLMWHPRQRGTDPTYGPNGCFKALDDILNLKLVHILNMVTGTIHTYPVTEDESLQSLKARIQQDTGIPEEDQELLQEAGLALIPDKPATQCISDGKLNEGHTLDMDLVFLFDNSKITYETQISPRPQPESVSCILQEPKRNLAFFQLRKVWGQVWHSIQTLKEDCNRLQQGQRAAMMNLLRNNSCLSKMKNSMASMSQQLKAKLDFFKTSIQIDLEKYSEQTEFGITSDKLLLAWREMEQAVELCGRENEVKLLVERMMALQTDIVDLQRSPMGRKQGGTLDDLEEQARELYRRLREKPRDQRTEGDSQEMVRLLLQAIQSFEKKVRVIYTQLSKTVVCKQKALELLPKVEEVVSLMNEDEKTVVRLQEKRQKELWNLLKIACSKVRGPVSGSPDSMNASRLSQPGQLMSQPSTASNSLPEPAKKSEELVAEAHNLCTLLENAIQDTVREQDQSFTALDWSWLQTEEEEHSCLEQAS
As to the kind of experiment: Inhibition of IKK-beta at 5 to 10 uM.

For experiment [6], the target named is T2, PI3-kinase p110-alpha/p85-alpha (Homo sapiens, UniProt P42336). As to the kind of experiment: Inhibition of PI3K p110alpha/p85alpha-mediated AKT1 phosphorylation at Ser473 in human U2OS cells. It is filed as cell-based. In outline:
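Endogenous phospho-Akt1 (Ser473) measured in U2OS osteosarcoma cells kept in 0.1% FBS and then serum-stimulated; read-out by cell-based ELISA with femto chemiluminescent substrate.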

Experiment [7] addresses Casein kinase I isoform alpha (Homo sapiens) (UniProt P48729). As to the kind of experiment: Inhibition of CK1alpha1 at 5 to 10 uM.
Experiment [8] has as its target T2, PI3-kinase p110-alpha/p85-alpha. Kind of experiment: Inhibition of human PI3K p110alpha/p85alpha. The class given is protein-complex assay. As to conditions: read-out: Ki(app).
Experiment [9] concerns the target T3, NUAK family SNF1-like kinase 1 (Homo sapiens) (UniProt O60285).
T3 sequence (whole entry): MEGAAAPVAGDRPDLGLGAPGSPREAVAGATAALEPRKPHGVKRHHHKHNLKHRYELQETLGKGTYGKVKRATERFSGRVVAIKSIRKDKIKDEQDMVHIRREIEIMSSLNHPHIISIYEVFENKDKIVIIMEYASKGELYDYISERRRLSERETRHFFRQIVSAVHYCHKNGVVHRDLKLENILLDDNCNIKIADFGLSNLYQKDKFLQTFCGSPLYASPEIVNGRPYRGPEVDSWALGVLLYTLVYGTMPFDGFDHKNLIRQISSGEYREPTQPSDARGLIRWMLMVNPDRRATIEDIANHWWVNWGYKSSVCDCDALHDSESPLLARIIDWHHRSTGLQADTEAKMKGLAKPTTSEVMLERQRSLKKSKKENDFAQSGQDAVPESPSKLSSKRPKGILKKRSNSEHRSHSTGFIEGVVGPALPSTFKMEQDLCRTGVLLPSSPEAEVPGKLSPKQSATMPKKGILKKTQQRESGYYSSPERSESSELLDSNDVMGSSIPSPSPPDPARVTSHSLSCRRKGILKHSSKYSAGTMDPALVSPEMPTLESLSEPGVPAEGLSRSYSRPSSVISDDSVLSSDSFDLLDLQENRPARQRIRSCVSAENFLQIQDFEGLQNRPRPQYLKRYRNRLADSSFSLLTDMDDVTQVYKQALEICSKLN
As to the kind of experiment: Inhibition of ARK5 at 5 to 10 uM.

Experiment [10] concerns the target Mast/stem cell growth factor receptor Kit (Homo sapiens) (UniProt P10721). Kind of experiment: Inhibition of KIT at 5 to 10 uM.
The subject of experiment [11] is Serine/threonine-protein kinase B-raf (Homo sapiens), P15056 [V600E]. Kind of experiment: Inhibition of BRAF V600E mutant at 5 to 10 uM.
The target in experiment [12] is Hepatocyte growth factor receptor (Homo sapiens) (UniProt P08581). Kind of experiment: Inhibition of MET at 5 to 10 uM.
The target in experiment [13] is Fibroblast growth factor receptor 1 (Homo sapiens) (UniProt P11362). Kind of experiment: Inhibition of FGF-R1 at 5 to 10 uM.
Experiment [14] deals with T4, Serine/threonine-protein kinase Sgk1 (Homo sapiens) (UniProt O00141).
T4 sequence (whole entry): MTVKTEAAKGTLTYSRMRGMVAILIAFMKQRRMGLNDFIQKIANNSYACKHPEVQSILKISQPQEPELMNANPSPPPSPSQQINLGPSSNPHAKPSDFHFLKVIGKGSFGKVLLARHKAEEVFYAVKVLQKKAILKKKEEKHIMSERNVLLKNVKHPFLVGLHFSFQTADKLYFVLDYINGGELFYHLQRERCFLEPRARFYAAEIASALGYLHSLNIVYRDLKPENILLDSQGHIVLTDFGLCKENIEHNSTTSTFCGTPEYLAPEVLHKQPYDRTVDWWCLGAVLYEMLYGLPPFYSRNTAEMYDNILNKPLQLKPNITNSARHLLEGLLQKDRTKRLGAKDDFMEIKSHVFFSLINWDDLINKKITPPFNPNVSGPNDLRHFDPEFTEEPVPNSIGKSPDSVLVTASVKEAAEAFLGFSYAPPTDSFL
As to the kind of experiment: Inhibition of SGK1 at 5 to 10 uM.

Experiment [15] deals with Mitogen-activated protein kinase 8 (Homo sapiens) (UniProt P45983). As to the kind of experiment: Inhibition of JNK1 at 5 to 10 uM.
Experiment [16] has as its target RAC-alpha serine/threonine-protein kinase (Homo sapiens) (UniProt P31749). As to the kind of experiment: Inhibition of AKT1 at 5 to 10 uM.
Experiment [17] is described as follows: Inhibition of PDGFR at 5 to 10 uM.
The target of experiment [18] is Epidermal growth factor receptor (Homo sapiens) (UniProt P00533). As to the kind of experiment: Inhibition of EGF-R at 5 to 10 uM.

This note sets out measurements from ChEMBL document CHEMBL1955823, “Imidazo[1,2-a]pyrazines as novel PI3K inhibitors” (Bioorg Med Chem Lett, 2012).

Bounds are passed on as bounds.

T2 sequence (P27986 whole entry): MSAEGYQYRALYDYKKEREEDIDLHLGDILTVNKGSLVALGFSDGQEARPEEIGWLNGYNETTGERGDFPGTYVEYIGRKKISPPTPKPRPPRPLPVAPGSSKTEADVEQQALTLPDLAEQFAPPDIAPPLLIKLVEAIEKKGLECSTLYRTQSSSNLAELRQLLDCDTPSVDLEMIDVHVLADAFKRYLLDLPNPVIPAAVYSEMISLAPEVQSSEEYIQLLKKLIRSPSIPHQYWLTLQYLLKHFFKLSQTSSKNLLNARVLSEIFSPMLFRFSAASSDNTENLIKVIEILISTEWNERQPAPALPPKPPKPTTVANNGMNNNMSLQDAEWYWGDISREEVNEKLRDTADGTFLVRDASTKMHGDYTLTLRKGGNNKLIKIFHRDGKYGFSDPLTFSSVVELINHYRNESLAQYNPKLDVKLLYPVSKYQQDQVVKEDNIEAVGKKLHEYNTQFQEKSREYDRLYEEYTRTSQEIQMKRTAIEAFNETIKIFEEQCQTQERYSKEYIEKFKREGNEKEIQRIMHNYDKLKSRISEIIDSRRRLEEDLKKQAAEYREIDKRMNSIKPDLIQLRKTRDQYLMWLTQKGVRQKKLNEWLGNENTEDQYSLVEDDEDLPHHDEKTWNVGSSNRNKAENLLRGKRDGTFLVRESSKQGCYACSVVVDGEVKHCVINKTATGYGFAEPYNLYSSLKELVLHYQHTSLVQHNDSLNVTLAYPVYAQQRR
T2 sequence (P42336 whole entry): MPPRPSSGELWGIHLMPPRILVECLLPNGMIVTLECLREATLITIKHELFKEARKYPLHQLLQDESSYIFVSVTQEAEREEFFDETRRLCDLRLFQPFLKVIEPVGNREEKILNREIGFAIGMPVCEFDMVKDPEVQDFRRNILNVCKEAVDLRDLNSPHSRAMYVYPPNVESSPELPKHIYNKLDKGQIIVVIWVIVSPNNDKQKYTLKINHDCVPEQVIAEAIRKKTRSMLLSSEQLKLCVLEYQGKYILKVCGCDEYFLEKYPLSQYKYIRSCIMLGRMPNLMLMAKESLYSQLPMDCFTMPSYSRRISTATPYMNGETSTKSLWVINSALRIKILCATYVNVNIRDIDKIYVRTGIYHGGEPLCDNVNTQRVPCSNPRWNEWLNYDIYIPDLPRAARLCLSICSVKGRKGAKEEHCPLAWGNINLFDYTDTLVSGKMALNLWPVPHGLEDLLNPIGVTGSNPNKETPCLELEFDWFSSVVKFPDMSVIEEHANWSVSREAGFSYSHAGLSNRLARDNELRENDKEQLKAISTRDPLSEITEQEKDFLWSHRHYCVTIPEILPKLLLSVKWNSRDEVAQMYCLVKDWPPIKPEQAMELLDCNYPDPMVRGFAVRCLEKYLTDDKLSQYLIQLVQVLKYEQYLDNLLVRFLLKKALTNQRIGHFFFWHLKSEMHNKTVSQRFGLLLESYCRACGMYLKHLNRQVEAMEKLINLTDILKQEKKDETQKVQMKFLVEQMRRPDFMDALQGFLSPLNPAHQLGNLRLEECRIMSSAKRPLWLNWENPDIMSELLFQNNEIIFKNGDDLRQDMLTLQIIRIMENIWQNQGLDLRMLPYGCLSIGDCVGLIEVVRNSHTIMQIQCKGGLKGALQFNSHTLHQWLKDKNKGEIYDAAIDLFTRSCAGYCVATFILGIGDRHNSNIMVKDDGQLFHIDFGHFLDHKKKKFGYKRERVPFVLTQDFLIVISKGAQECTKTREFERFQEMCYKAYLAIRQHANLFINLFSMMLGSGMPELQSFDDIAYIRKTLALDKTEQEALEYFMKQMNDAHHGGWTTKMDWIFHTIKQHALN
Sequence of RAC-alpha serine/threonine-protein kinase (Homo sapiens) (P31749 whole entry): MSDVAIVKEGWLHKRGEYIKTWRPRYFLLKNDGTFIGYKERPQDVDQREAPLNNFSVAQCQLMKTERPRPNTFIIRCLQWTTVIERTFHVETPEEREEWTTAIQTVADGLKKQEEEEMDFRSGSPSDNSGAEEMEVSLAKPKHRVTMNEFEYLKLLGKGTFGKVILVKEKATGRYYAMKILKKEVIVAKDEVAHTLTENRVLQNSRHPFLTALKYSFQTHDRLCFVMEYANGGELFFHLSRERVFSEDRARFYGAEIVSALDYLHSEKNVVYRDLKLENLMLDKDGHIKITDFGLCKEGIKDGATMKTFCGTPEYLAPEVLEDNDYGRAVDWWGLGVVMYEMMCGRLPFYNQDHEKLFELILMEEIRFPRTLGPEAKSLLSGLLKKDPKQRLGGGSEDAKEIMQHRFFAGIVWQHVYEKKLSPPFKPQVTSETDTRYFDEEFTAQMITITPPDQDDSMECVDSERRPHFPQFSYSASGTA
Sequence of Mast/stem cell growth factor receptor Kit (Homo sapiens) (P10721 whole entry): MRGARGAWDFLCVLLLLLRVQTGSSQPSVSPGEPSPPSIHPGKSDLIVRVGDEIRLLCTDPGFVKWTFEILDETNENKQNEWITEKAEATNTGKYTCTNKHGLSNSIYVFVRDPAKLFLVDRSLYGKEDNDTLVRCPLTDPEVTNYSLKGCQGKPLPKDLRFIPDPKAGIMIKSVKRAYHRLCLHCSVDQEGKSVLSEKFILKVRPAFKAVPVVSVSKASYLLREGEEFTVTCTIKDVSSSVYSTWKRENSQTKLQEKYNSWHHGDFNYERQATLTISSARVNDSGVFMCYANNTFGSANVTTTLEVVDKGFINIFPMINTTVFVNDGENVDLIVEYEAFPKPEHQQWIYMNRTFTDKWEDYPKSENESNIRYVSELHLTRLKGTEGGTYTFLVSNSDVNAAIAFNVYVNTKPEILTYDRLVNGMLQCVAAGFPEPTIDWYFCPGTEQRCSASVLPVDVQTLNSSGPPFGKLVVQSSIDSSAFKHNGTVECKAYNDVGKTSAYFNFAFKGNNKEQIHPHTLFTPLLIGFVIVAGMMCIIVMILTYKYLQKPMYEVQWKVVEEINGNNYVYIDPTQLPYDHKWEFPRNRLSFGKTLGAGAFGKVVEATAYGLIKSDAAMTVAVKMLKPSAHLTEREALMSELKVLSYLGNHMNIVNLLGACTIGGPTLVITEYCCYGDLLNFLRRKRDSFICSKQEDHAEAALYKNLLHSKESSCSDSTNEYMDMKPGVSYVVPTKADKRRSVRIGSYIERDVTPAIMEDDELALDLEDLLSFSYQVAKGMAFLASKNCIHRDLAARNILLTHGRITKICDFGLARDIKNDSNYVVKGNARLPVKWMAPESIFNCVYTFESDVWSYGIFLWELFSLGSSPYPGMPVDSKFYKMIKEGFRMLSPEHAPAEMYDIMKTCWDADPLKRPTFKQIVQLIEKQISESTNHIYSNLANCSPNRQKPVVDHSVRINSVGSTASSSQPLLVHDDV
Sequence of Phosphatidylinositol 4,5-bisphosphate 3-kinase catalytic subunit gamma isoform (P48736 whole entry, canonical isoform): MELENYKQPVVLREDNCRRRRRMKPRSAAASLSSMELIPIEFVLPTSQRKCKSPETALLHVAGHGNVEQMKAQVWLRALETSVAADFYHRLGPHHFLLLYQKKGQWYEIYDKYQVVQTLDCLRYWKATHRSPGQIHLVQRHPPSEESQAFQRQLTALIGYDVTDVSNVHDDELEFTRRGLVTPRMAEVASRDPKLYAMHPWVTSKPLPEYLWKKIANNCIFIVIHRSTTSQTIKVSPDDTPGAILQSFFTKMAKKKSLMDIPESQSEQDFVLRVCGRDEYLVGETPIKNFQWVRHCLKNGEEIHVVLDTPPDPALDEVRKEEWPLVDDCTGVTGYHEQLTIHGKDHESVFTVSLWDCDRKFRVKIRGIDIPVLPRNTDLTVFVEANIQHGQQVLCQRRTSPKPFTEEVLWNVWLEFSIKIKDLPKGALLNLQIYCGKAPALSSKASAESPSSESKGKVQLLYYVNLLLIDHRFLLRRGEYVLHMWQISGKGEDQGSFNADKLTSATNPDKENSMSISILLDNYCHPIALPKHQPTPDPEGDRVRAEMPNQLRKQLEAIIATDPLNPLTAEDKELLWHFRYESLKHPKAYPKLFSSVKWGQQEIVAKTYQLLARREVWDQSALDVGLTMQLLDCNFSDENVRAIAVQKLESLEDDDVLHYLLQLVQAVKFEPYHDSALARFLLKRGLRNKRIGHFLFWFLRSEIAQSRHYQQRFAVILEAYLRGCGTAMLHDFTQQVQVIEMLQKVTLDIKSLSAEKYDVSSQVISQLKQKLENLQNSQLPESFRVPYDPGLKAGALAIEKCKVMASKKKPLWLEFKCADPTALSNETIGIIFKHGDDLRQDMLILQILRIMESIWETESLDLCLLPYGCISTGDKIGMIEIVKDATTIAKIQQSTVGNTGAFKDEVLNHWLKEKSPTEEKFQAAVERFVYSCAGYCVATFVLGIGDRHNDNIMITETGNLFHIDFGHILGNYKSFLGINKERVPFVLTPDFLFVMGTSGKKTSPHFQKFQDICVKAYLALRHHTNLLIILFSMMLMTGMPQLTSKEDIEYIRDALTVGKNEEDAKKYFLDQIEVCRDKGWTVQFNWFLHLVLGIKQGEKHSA
Sequence of Serine/threonine-protein kinase pim-2 (Homo sapiens) (Q9P1W9 whole entry, looked up): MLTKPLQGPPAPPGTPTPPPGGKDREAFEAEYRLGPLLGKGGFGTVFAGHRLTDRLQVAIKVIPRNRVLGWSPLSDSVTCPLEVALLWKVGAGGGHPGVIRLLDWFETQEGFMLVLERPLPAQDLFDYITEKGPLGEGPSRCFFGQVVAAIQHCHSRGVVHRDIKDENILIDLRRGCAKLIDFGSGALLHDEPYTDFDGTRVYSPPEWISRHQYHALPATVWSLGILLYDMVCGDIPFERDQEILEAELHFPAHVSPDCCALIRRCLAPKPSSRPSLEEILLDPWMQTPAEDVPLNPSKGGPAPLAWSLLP
Sequence of Casein kinase I isoform alpha (Homo sapiens) (P48729 2-337 limits assumed): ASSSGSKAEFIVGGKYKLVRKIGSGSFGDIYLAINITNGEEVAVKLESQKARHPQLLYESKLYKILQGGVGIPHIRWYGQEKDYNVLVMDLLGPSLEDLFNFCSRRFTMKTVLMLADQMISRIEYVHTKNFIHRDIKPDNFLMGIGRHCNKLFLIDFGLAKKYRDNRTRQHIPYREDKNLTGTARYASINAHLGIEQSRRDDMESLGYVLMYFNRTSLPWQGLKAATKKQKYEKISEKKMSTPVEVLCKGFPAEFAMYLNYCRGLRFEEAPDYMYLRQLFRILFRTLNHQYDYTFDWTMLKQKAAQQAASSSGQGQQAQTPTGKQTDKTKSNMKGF

Take `O=C(NCCN1CCOCC1)c1cn2cc(-c3cccc4[nH]ncc34)nc(N3CCOCC3)c2n1`: the inhibition in [1] was 50%; in experiment [2], less than 50%; in experiment [5], less than 50%; in experiment [7], less than 50%; in experiment [9] it was less than 50%; in experiment [10], less than 50%. The inhibition in experiment [11] is less than 50%; in experiment [12], less than 50%; in experiment [13], less than 50%; in experiment [14], less than 50%; in [15] it was less than 50%; in experiment [16], 50%. The inhibition in experiment [17] and in [18] was less than 50% throughout. The molecule also yielded an IC50 in experiment [3] of more than 10000 nM. For the same molecule, the Ki is more than 500 nM in experiment [4] and 65 nM in [8]. In [6], this molecule registered a concentration giving a half-maximal response (EC50) of 452 nM.

The term inhibition denotes the relative decrease from the control value, in per cent. A higher inhibition goes with strong suppression. A word on the IC50: it is the point on the concentration scale where inhibition reaches its midpoint. A high value points to lower potency. By EC50 is commonly meant the concentration at which the effect is half-maximal.
